From the RNAGym collection of RNA variant scans (doi:10.1126/science.aae0568) come the findings set out here.

Variants at the floor of the assay were thinned out.

The labels stand for the following.
B1: tRNA (parent)
chain: GUUCCGUUGGCGUAAUGGUAACGCGUCUCCCUCCUAAGGAGAAGACUGCGGGUUCGAGUCCCGUACGGAACG

In this series the parent is B1. Kind of series: yeast fitness relative to wild type (ratio to wild type); higher = fitter; tRNA-Arg(CCU), competitive growth, 37 C, YPD. The gist of the method:
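The tRNA-Arg(CCU) gene variants were made by chemical synthesis with a 3% per-site mutation rate at 69 sites and inserted at the native genomic locus of Saccharomyces cerevisiae. After pooling, the strains were competed in YPD at 37°C for 24 hours in six parallel replicates. Gene amplicons from the start population and each end population were read by 100-nucleotide paired-end sequencing, and Darwinian fitness relative to wild type was taken from genotype frequency changes. Genotypes needed ≥ 100 starting reads, and estimates < 0.5 were set to 0.5.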
With C11G C31G C34U A40C, the yeast fitness is at most 0.5. In the case of C29A C55U G63C U64C, the yeast fitness is at most 0.5. For C5G A45C U64G, the yeast fitness was at most 0.5.

On to C5G A14C G23C G38A G58C G63A A70G, for which the yeast fitness is at most 0.5. On to U26A C29U C31U G48A, for which the yeast fitness came to 0.596. Turning to C4U G63C, the yeast fitness came to 0.782. G67A A70U: the yeast fitness was 0.938. In the case of C61U G67U, the yeast fitness stood at 0.86. As for U7C G48A U54A C55G A65U, the yeast fitness was at most 0.5. In the case of A20U C30A A40C, the yeast fitness was at most 0.5.

For U7C A42G, the yeast fitness stood at 0.716. The same measure for U8A C33G A42U A43U C49U A65C G68C: at most 0.5; for C31G G44C A69C A70C: 0.528; for C4G U8C U16A A21C C24G A45C G48A G67A: 0.53. With C5U C22U G48C C66U, the yeast fitness is at most 0.5. As to U8G G10C A20G U59C G67A, the yeast fitness was at most 0.5. Regarding A21U U47G G67A A69G, the yeast fitness is at most 0.5.

As for C27G A36G G67U, the yeast fitness was at most 0.5. With U8C C22U C31U C60A the figure was at most 0.5; with G6A G10A A43G U47G, 0.761. In the case of U2A C34U G48A C60U, the yeast fitness worked out at 0.602.

For the variant U3A C24G C29A G50C A57C, the yeast fitness was at most 0.5. Take A20C C29U C49G G63C C66G: the yeast fitness is at most 0.5. With G10A C30U C46A C66U, the yeast fitness was at most 0.5.

Consider A21C A45U G52C, for which the yeast fitness amounted to 0.581. With C34U A42C A43U, the yeast fitness is at most 0.5.

On to C24G U28C C31G C66U, for which the yeast fitness is at most 0.5. With U3A G48C U59C the figure was 0.537; with U28G C33G C49U, at most 0.5; with C5A U28G C66U, at most 0.5. Take C61A C62A: the yeast fitness is 0.603. Take G6A U8C: the yeast fitness amounted to 0.792. With C11G G58A the figure was 0.722; with G10A A14C C29A, at most 0.5; with U26A A42C, 0.97. Turning to G25C C29U A45C G58A, the yeast fitness was at most 0.5. For the variant C33U G48A, the yeast fitness was determined as 0.678.

As to A15C C33U U47G C49U G52C, the yeast fitness is at most 0.5. The same measure for C5G U7A A42C: at most 0.5. The same measure for C24U U26C G63A A65G: at most 0.5; for U13A A15G C22G U28A: 0.619. Take G6C U53C: the yeast fitness came out at 0.865. Take C4A C11A U13C: the yeast fitness is 0.605. With A21U C30U U32A G68C the figure was at most 0.5. In the case of U8A G25C U35A, the yeast fitness is at most 0.5. For U26G G51C G58C, the yeast fitness came out at 0.54.

Consider A42C U59A, for which the yeast fitness came to 0.764.

On to U8A G25A C29G A37C A65U, for which the yeast fitness is at most 0.5. U19A A37C C49G: the yeast fitness was determined as 0.501. As to C11A A14G U19G A43C U53A C62A C66U, the yeast fitness was at most 0.5.

In the case of U2C C11A, the yeast fitness was at most 0.5.

On to U7C G12C U32A G39A C49G, for which the yeast fitness is 0.602. With A14G G17A G23A U28G, the yeast fitness was at most 0.5. With C4U C29A G52C U54C C55A U59G the figure was at most 0.5; with G12C C24G C27U A43U G67A, at most 0.5.

As for C27U A43C U64C, the yeast fitness stood at 0.732.

In the case of C22U A57U, the yeast fitness is 0.617. In the case of U2G G9C A20G G25A A42C C46G C49U A69C, the yeast fitness is at most 0.5.

As for C11A A43G A65C, the yeast fitness stood at 0.501. Regarding G10C C22U U59G C60U, the yeast fitness was at most 0.5.

In the case of A15U C55U G56A C66G, the yeast fitness came to 0.59. In the case of U28C U32C C62A, the yeast fitness is at most 0.5. The same measure for C22A G23C: 0.535; for U8A U28C: 0.738; for G9A A20G U59A C66G: at most 0.5. Regarding C5U A21C C31G C66U, the yeast fitness amounted to 0.528. The same measure for C4G U19C C62U G63A: 0.545.

Take C5U C11U U35G A43U C46G U53C A69C: the yeast fitness was 0.549.

In the case of U7C A69C, the yeast fitness came out at 0.921. As for C46G G63C G67A A70G, the yeast fitness was at most 0.5.

Consider G6A A20U C49U G50U, for which the yeast fitness is at most 0.5. Turning to A20C U28G A69C, the yeast fitness is 0.714. The same measure for A15U G41C G56C: at most 0.5; for G12A A15U C22A U26A C33G G38C G41C A43C U47G G67C: at most 0.5. With A14U G18C, the yeast fitness was found to be 0.583. As for G23C C27U G56A G63C, the yeast fitness was 0.573. With C4G G12U A14C C49U A65G the figure was 0.513.

Take U2G G51C: the yeast fitness is 0.543. Regarding A21C C30U U32G U53C G67A, the yeast fitness is at most 0.5. For A15G C31A A65G, the yeast fitness was at most 0.5.

For G25A C49U U59G, the yeast fitness came to 0.54. G23C: the yeast fitness is 0.653.

Regarding U8C G39C U47C C60A C61G A69U, the yeast fitness is at most 0.5.

For C4G A14U C24U C49G, the yeast fitness is at most 0.5. The same measure for C4U U7A C30G C34G A40C A57U: at most 0.5. The same measure for C22G C49U: 0.986. Take C5G C24U A43U C55U G68C: the yeast fitness is at most 0.5. Regarding U2C U3C C22U C34U, the yeast fitness is at most 0.5. Take G9A C62U: the yeast fitness was 0.916. As to U2A U28C C49U C62G, the yeast fitness is at most 0.5. As to U8C A15U G38C G39A A43C C60G A65C, the yeast fitness was at most 0.5. As to U16C C34U, the yeast fitness worked out at 0.759. Take C4A G39A G63C: the yeast fitness is at most 0.5. As for A14U C22G A42C C66U, the yeast fitness was at most 0.5.

C24U C31A C33A C34U C46A C62U G67A: the yeast fitness was at most 0.5.

Consider U8A A69U, for which the yeast fitness came out at 0.719. Regarding A14C C31G A43C G51A, the yeast fitness is at most 0.5. The same measure for C27G U47A: 0.702; for C11U C33U A70U: 0.612; for G9C U13G U28C G41C A43C A45U C49G U53G A69C: 0.611. With C60U A70G, the yeast fitness amounted to 0.786.

In the case of A14C C46A, the yeast fitness is 0.641.

As for A15U C30G, the yeast fitness was at most 0.5. For C4A U13C C31G G44C G52A G58A, the yeast fitness is at most 0.5.

Turning to G9A C29A G50A A69C, the yeast fitness was at most 0.5. Regarding U13A A15G A65G, the yeast fitness is 0.877. Regarding U13G G18C C30U C33G U47G, the yeast fitness came out at 0.578. Consider U7C U59C, for which the yeast fitness is 0.846.

Regarding U26A A57C A70U, the yeast fitness is at most 0.5. As to C29U U32G A43U G44C C61U, the yeast fitness worked out at 0.509.

Regarding A15C U59A A69C, the yeast fitness is at most 0.5. With U16G G38A U54C A65U the figure was at most 0.5; with U13C A36U U64C, at most 0.5.

On to U3A G12C A21C A36C A70U, for which the yeast fitness came out at 0.553.

For the variant C24U A43G C60A, the yeast fitness was at most 0.5. With G10C U26A C33U A70G, the yeast fitness is at most 0.5. Take G6C U16G G39C: the yeast fitness was at most 0.5. C62U A69U: the yeast fitness turned out to be 0.955. Regarding C5U C22G C27U, the yeast fitness came out at 0.612.

Take C55G G63A: the yeast fitness was determined as 0.622. C11U C29U A40C C49G: the yeast fitness came to 0.648.

In the case of C11U U13C C29U A37C C46A, the yeast fitness was at most 0.5.

As to A20C A40G, the yeast fitness is 0.647. With G9C C61G G63C the figure was at most 0.5; with U3A A21U C60G C66U, at most 0.5; with A15C C31A G50A, at most 0.5.

With U2C A20U U28A G67U, the yeast fitness worked out at 0.579. The same measure for C22A C24U G44C G48A: at most 0.5. With C30A G44A A45U C62U the figure was at most 0.5. Turning to C11U C27U C31A U35C C55G C66U A70C, the yeast fitness was 0.512.

For C5G C46U U53A, the yeast fitness came to 0.529. Consider G9A C34G C66U, for which the yeast fitness is at most 0.5. As for U2C A40U, the yeast fitness worked out at 1.05. As for A14C G23A C29U U35C G48A, the yeast fitness is at most 0.5. U3C U32G C61A C62A: the yeast fitness amounted to 0.53.

Take C22G C24G C29U C33U A37C G52A C66U: the yeast fitness was determined as 0.548. For C4G A45U G48C, the yeast fitness was determined as 0.501. With C11G A21U, the yeast fitness was 0.536.

Consider G12A C31U U53A U54G G58C C62U, for which the yeast fitness came out at 0.635. With A15G C29A U64C the figure was at most 0.5. As to C24G C34G U53A, the yeast fitness is 0.552.

Turning to A21C C30U A43U G48C, the yeast fitness was at most 0.5.

In the case of U2G G12A U13A G25C U28A C33A G63C U64C, the yeast fitness is at most 0.5. In the case of C5A A15U C31G G39A C49U G58A G67A, the yeast fitness was at most 0.5. With U16C C31U C33U G63C the figure was at most 0.5. The same measure for A15U G67C: 0.657; for C11G A21U C24G G51A G68A: at most 0.5. With U8C C29U U35G C62U the figure was at most 0.5. For U3A C4A U8C C29G A37C, the yeast fitness was found to be 0.581.

Take C27G A37G C66U: the yeast fitness is 0.538. Regarding C11U A37G A57G A70C, the yeast fitness is at most 0.5.

As to A43U C46A, the yeast fitness was 0.98. Take C11U U26A C34G G68C: the yeast fitness is at most 0.5. Consider U54C C61A G68U, for which the yeast fitness was at most 0.5. With G17A C22U U59A the figure was at most 0.5; with G18A C30U A40U G44C, at most 0.5. On to C30G U35C C62U, for which the yeast fitness turned out to be 0.551. The same measure for C4A G6A G25A C29G A57G: at most 0.5. In the case of C4A A20G U28G G68C A70C, the yeast fitness is at most 0.5. Take C11G U16A C29U U53C C62G: the yeast fitness is at most 0.5.

For C11U G18A A36U G48C, the yeast fitness was at most 0.5. With C34A A43U A70U, the yeast fitness worked out at 0.607. The same measure for C5A C33U: 0.603. Regarding G17C A37C A40C C61U G68A, the yeast fitness was at most 0.5.

Consider U3C G50A A65U, for which the yeast fitness was found to be 0.652.

As for U2G A15U C62A, the yeast fitness was 0.613. Turning to U13C U19A A42C G50C, the yeast fitness was found to be 0.619.
